Hsp70 activator: transcriptional activators of Hsp70 | HeLa Hsp70 promoter luciferase reporter, luminescence; scaled: vehicle 0, proteasome-inhibitor control 100% | activation, % at 10 µM | actives 0.04% (n = 200,000);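 active = activation above the mean across all tested compounds plus 3 SD, cutoff set per campaign, cut at about 5.5% in these data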;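 also: 100% = MG132 at 30 µM as the positive control and 0% = DMSO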
HSF1 activator: increases HSF-1 driven luciferase reporter signal; NIH3T3-HGL HSF-1 luciferase reporter, MG132, 8 h; 100% = twice DMSO control signal; activation, % at 9 µM; actives 1.7% (n = 300,000);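 active = mean replicate activation of at least 50% with a set share of replicates each reaching 50%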;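 also: 0% = median of the neutral control wells and 100% = twice that signal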
Lmaj promast: inhibitors of Leishmania major promastigote growth. AID 1063. actives 9% (n = 200,000). Leishmania major promastigotes, resazurin fluorescence viability. inhibition, % at 10 µM; in the data active = inhibition above about 50%;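 also: promastigotes grown with compound for 44 hours at 28 °C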
HSF1 inhib: HSF1 inhibition; activity change, negative = inhibition, % at 7.5 µM (by protocol); NIH3T3-HGL HSE-luciferase, MG132-induced, luminescence 8 h; stronger effect = lower value; actives 0.77% (n = 300,000);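 active = more than half of replicate wells show activity change below -50%, luminescence cut by over half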;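 also: luciferase reports HSF-1 transcriptional activity via heat shock element; 0% = median of DMSO wells and -100% = zero luminescence signal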
T cruzi inh: blocks replication of Trypanosoma cruzi; T. cruzi beta-gal in NIH3T3, luminescence, 90 h; inhibition, % (concentration not given with the values); actives 1.4% (n = 300,000);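 active = mean inhibition across valid replicates above about 55%, limit read from the data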;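 also: signal also drops with host cell toxicity which is not excluded here; 0% = plate median of DMSO wells and 100% = zero luminescence signal; higher percent means less beta-gal luminescence so fewer parasites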
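Read-out: Parasite load inhibition, % | Test system: Mouse NIH/3T3 fibroblasts infected with β-gal-expressing T. cruzi Tulahuen C4 | Amount: 5,000 cells/well | Medium: DMEM, 2% fetal bovine serum | Signal: GalScreen β-gal luminescence, detergent lysis, 60 min | Timing: 3 h attach, ≥90 h co-culture | Also added: Tulahuen C4 trypomastigotes, 5000/well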
* marks the source's active call; other numbers are inactive results; ? = inconclusive; . = no result given. Many of the other results were omitted from the sample, so hits are more common in it than they were.

SMILES	Hsp70 activator	HSF1 activator	Lmaj promast	HSF1 inhib	T cruzi inh
COc1ccc([C@@H](C)NC(=O)c2ccc3oc(C(C)C)nc3c2)cc1	.	16.5	.	17.0	8.4
Cc1cccc(NC(=S)N2CCn3cccc3C2c2cccnc2)c1 (centres undefined)	-0.1	-3.5	88.7*	3.7	11.5
O=c1c2ccccc2nc2n1C(CSCc1ccc(Cl)cc1)CS2 (centres undefined)	-0.4	26.5	59.5*	12.3	-2.3
Cc1ccc(S(=O)(=O)N(C)C)cc1NC(=O)CCNC(=O)c1ccco1	.	-31.4	.	-13.4	-5.9
Cc1ccc(NC(=O)NCc2ccccn2)cc1	0.1	12.8	-5.2	0.4	-9.5
CN(C)S(=O)(=O)c1cccc(COC(=O)c2cccnc2Cl)c1	.	2.5	.	-4.5	-1.8
CCNC(=S)N(CCN(C)C)Cc1cc2cc(OCC)ccc2[nH]c1=O	-0.1	-12.3	5.2	-4.0	-5.3
Cc1nnc(N/N=C/c2cc(C)n(-c3ccc(F)cc3)c2C)n1N	-0.3	-96.5	23.8	-96.0*	-14.1
Cc1ccc(OCc2cc(C(=O)N3CC4C[C@@H]5CC3C[C@H](C4)C5)no2)cc1C	.	32.8	.	31.1	23.5
CCCCc1ccc(C2C3=C(CC(C)(C)CC3=O)NC3=C2C(=O)c2ccccc23)cc1 (centres undefined)	-0.4	9.1	99.0*	5.2	35.8
O=C1CCCN1S(=O)(=O)c1ccc(F)cc1	.	-5.6	.	-6.2	-9.5
Cc1cc(/C=N/NC(N)=S)c(C)n1-c1ccc(Cl)cc1	0.0	-21.6	89.0*	-5.8	24.7
Cc1ccc(-c2c[n+]3c(n2-c2ccccc2)CCC3)cc1	.	-9.7	.	-3.9	55.0*
CN(C)CCCN(C(=O)c1ccc(N2C(=O)CCC2=O)cc1)c1nc2c(F)cccc2s1	0.2	32.3	-0.3	3.3	57.1*
CC(C)CNC(=O)CC(=O)N/N=C/c1ccc(F)cc1	-0.3	-5.2	-4.7	1.8	1.8
OCC1CCCCN1C(=S)Nc1cccc(Cl)c1 (centres undefined)	-0.2	22.7	-1.0	11.7	-2.4
CC(C)(C)C1CCc2onc(C(=O)Nc3cnn(Cc4ccc(F)cc4)c3)c2C1 (centres undefined)	-0.6	-11.3	2.2	-11.6	26.3
CCOC(=O)c1ccc(NC(=O)CN2C(=O)CNC2=O)cc1	-0.4	-2.5	96.2*	3.5	-6.3
O=C(NCCc1c[nH]c2ccccc12)c1cc([N+](=O)[O-])cc([N+](=O)[O-])c1	.	1.8	.	-3.3	68.6*
CCCOc1ccc(NC(=O)OC2CCN(C)CC2)cc1	0.1	-8.6	-6.1	-1.9	54.6*
COC(c1ccc(Cl)cc1)(c1ccc(Cl)cc1)C(Oc1nc(C)cc(C)n1)C(=O)O (centres undefined)	.	0.6	.	-2.9	-10.1
O=C(CCc1ccccc1)N1CCN(c2ccccn2)CC1	-0.2	-35.8	51.9*	-22.0	-2.6
COc1cccc(-c2nc(NC(C)C)c3ccccc3n2)c1O	-0.4	17.6	56.4*	-3.3	38.1
CCc1ccc(S(=O)(=O)Nc2cc(SCC(=O)O)c(O)c3ccccc23)cc1	0.1	9.2	98.6*	9.7	-8.1
CC(=O)c1ccc(NC(=O)c2cn(-c3ccccc3)nc2-c2ccncc2)cc1	-0.1	24.9	-0.9	2.8	26.4
SMILES	Hsp70 activator	HSF1 activator	Lmaj promast	HSF1 inhib	T cruzi inh
CCCCN(C)C(=O)Cn1c(=O)oc2cc(S(=O)(=O)N3CC(C)CC(C)C3)ccc21 (centres undefined)	.	-0.4	.	4.0	7.0
O=C(N/N=C\c1ccc(CNS(=O)(=O)c2ccccc2)o1)C(=O)Nc1ccc(F)cc1	-0.1	24.6	-4.0	3.5	-5.2
Oc1ccc(/C=N/Nc2nc(-c3cccnc3)nc3ccccc23)c(O)c1	.	19.0	.	3.5	-19.2
CC(NC(=O)/C=C/c1ccc(Br)cc1)c1ccc(Cl)cc1 (centres undefined)	-0.3	13.4	-6.6	-2.5	-1.7
O=C(NCc1cc(F)ccc1F)C1CCC(=O)N(C2CCCCCC2)C1 (centres undefined)	.	5.0	.	-2.1	-8.8
Nc1ccc(O)c2ccccc12	.	14.6	.	-3.9	23.3
O=C(CN1CCCCCC1)NC(c1ccccc1)c1ccccc1	.	-6.3	.	0.2	15.2
COc1ccccc1CN1C(=O)c2ccccc2C1C(=O)NC1CCC(C)CC1 (centres undefined)	0.3	25.5	6.9	6.1	3.9
O=C1CN(C(=O)c2cccc(Br)c2)c2ccccc2N1	.	-24.1	.	-7.7	-13.0
CC(C)NCCCOc1ccc(C(C)(C)c2ccccc2)cc1	-0.3	18.5	99.3*	-3.7	2.4
OCCNCc1cc(Br)ccc1OCc1ccc(Cl)cc1	-0.3	17.7	92.8*	10.3	-16.8
CCN1CCN(CCC(=O)Nc2ccc(Br)c(C)c2)CC1	.	0.0	.	5.9	?
COc1ccc2cc(-c3cc(C(=O)OCC(=O)NC4CCS(=O)(=O)C4)c4ccccc4n3)ccc2c1 (centres undefined)	0.0	1.7	60.0*	6.6	-2.5
CCOC(=O)C1=C(Nc2ccccc2)CC(C)(O)C(C(=O)OCC)C1c1ccc(Br)cc1 (centres undefined)	-0.3	5.4	92.4*	5.0	-11.4
CC(C)=CCc1cc2c(=O)c3c(O)c4c(cc3oc2c(O)c1O)OC(C)C4(C)C (centres undefined)	.	-25.2	.	-1.9	67.1*
Cn1c(Sc2ccc(Br)cc2)c(C=O)c2ccccc21	-0.2	-35.3	56.9*	-34.1	3.5
O=C(Nc1ccc(Cl)c(Cl)c1)N(Cc1cccnc1)Cc1ccco1	-0.3	8.3	99.7*	-0.3	55.7*
Cc1c(C(=O)N2CCc3ccccc32)oc2ccccc12	0.0	42.3	81.2*	43.9	2.6
NNC(=S)NC1CCCCCCCCCCC1	.	-1.9	.	-12.8	.
O=C(NCCc1cnc[nH]1)c1ccc(-c2ccccc2)cc1	.	10.3	.	2.5	60.4*
Fc1ccc(Cn2nnnc2CN2CCN(C3CCCCC3)CC2)cc1	0.1	6.9	86.1*	2.0	3.9
O=C(/C=C/c1ccc([N+](=O)[O-])cc1)Oc1ccc(/C=N/NC(=O)c2ccncc2)cc1	.	-42.3	.	-22.4	54.5*
CC(CCc1ccccc1)NC(=O)C(=O)NCCc1ccccc1 (centres undefined)	-0.3	-1.2	-6.7	-2.1	21.2
Cc1ccc(OCCCn2ccnc2)c([N+](=O)[O-])c1	-0.4	6.2	72.1*	6.5	20.8
N/C(=N\OC(=O)Cc1cccs1)c1ccc([N+](=O)[O-])cc1	0.2	.	38.5	.	8.6
SMILES	Hsp70 activator	HSF1 activator	Lmaj promast	HSF1 inhib	T cruzi inh
CCN(CC)C(=O)c1ccc(COc2ccccc2Br)o1	-0.4	23.6	87.7*	3.1	2.4
CC(=O)N1N=C(c2cccs2)CC1c1cc2cc(C)ccc2nc1Cl (centres undefined)	.	3.8	.	-3.1	-5.2
CCN(CC)CCNC(=O)c1ccc(NC(=O)C2CC(=O)N(c3ccc4c(c3)OCCO4)C2)cc1 (centres undefined)	.	-5.1	.	-0.4	-1.7
CC(C)N(CCNC(=O)c1nn(Cc2ccccc2)c(=O)c2ccccc12)C(C)C	.	-4.6	.	1.1	54.6*
CCNC(=S)NCCN1CCOCC1	-0.1	-2.2	-6.0	1.8	-3.4
CN1CCN(S(=O)(=O)c2cccc(C(=O)NCc3ccc(Cl)cc3)c2)CC1	0.0	7.3	-1.9	-1.8	7.2
CCOc1cc(CNCCO)cc(Br)c1OCc1cccs1	-0.1	24.2	100.5*	1.8	6.8

High-throughput results (PubChem)
